Experimental data published in ChEMBL document CHEMBL1135644, “Effect of spermine conjugation on the cytotoxicity and cellular transport of acridine” (J Med Chem, 2002).
One block for each compound: values may come before it.

What was measured:
Nucleic Acid = assay: Drug concentration required to produce 50% inhibition of fluorescence bound ethidium to CT-DNA (1.26:1) (+/-SEM 5%); type: functional; details: Bos taurus
Procedure, shortened: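 Ethidium displacement: 1 μM CT-DNA with 1.26 μM ethidium bromide; conjugate stock added serially. Fluorescence was read at excitation 546 nm and emission 595 nm. The value is the conjugate concentration cutting DNA-bound ethidium fluorescence by 50%. Mean of three determinations (±5%).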

CHO [1] = assay: Cellular uptake of conjugates in CHO cells at a concentration of 10 uM (+/-15% SEM); type: functional, cell-based; details: Cricetulus griseus
Procedure, shortened: (§1)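 Conjugates added 24 h after seeding (1 × 10^5 cells/mL, RPMI 1640 with 10% FCS and 2 mM aminoguanidine; proline added for CHO-MG) and left for 24 h. Cells were washed in 0.14 M NaCl, sonicated in 0.2 N HClO4/2 M NaCl and held 16 h at 4 °C. Conjugate in the supernatant was measured by fluorimetry against standards and expressed per mg protein (Folin). Mean of three determinations (±15%).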

CHO [2] = assay: Cellular uptake of conjugates in CHO cells at a concentration of 2 uM (+/-15% SEM); type: functional, cell-based; details: Cricetulus griseus; procedure, shortened: as §1
CHO-MG [3] = assay: In vitro 25% cell growth inhibition by the compound in CHO-MG cells; type: functional, Cricetulus griseus
Procedure, shortened: (§2)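 CHO or CHO-MG cells were trypsinized and plated singly at 2 × 10^3 cells/mL in RPMI 1640/10% FCS with 2 mM aminoguanidine (proline for CHO-MG). Conjugates were added after overnight incubation, with 48 h exposure. Growth was read by MTT formazan absorbance at 540 nm relative to untreated controls. The value is the concentration giving 25% or 50% growth inhibition.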

CHO-MG [4] = assay: In vitro 25% cell growth inhibition by the compound in CHO-MG cells with 5 mM DFMO addition; type: functional; details: Cricetulus griseus
Procedure, shortened: (§3)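 CHO or CHO-MG cells were plated at 2 × 10^3 cells/mL and incubated overnight. Conjugates and 5 mM DFMO were then added together, with 2 mM aminoguanidine present, for 48 h. MTT absorbance at 540 nm was expressed relative to DFMO-treated controls. The value is the concentration inhibiting growth 25% or 50%.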

CHO-MG [5] = assay: In vitro 50% cell growth inhibition by the compound in CHO-MG cells; type: functional, cell-based; details: Cricetulus griseus; procedure, shortened: as §2
CHO-MG [6] = assay: In vitro 50% cell growth inhibition by the compound in CHO-MG cells with 5 mM DFMO addition; type: functional, cell-based; details: Cricetulus griseus; procedure, shortened: as §3
CHO-MG [7] = assay: Cellular uptake of conjugates in CHO-MG cells at a concentration of 10 uM (+/-15% SEM); type: functional, cell-based; details: Cricetulus griseus; procedure, shortened: as §1
CHO-MG [8] = assay: Cellular uptake of conjugates in CHO-MG cells at a concentration of 2 uM (+/-15% SEM); type: functional, cell-based; details: Cricetulus griseus; procedure, shortened: as §1
CHO [9] = assay: In vitro 50% cell growth inhibition by the co mpound in CHO cells with 5 mM DFMO addition; type: functional, cell-based; details: Cricetulus griseus; procedure, shortened: as §3
CHO [10] = assay: In vitro 25% cell growth inhibition by the compound in CHO cells; type: functional; details: Cricetulus griseus; procedure, shortened: as §2
CHO [11] = assay: In vitro 25% cell growth inhibition by the compound in CHO cells with 5 mM DFMO addition; type: functional; details: Cricetulus griseus; procedure, shortened: as §3
L1210 [12] = assay: In vitro 50% cell growth inhibition by the compound in L1210 cells; type: functional, cell-based; details: Mus musculus
Procedure, shortened: (§4)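 L1210 cells were seeded at 5 × 10^4 cells/mL with conjugate added at seeding, in medium with 2 mM aminoguanidine, for 48 h exposure. Growth was measured by MTT absorbance at 540 nm relative to untreated controls.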

L1210 [13] = assay: In vitro 50% cell growth inhibition by the compound in L1210 cells with 5 mM DFMO addition; type: functional, cell-based; details: Mus musculus
Procedure, shortened: (§5)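 L1210 cells were seeded at 5 × 10^4 cells/mL, and conjugate plus 5 mM DFMO were added at seeding with 2 mM aminoguanidine present. After 48 h, growth was read by MTT at 540 nm relative to DFMO-only controls.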

L1210 [14] = assay: In vitro 25% cell growth inhibition by the compound in L1210 cells; type: functional; details: Mus musculus; procedure, shortened: as §4
L1210 [15] = assay: In vitro 25% cell growth inhibition by the compound in L1210 cells with 5 mM DFMO addition; type: functional; details: Mus musculus; procedure, shortened: as §5
L1210 [16] = assay: Inhibition of [14C]SPD uptake by the compound in 5 min initial rate transport assay in L1210 cells; type: functional, cell-based, Mus musculus
L1210 [17] = assay: Cellular uptake of conjugates in L1210 cells (control) at a concentration of 0.5 uM (+/-15% SEM); type: functional, cell-based; details: Mus musculus
Procedure, shortened: (§6)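 L1210 cells were seeded at 2 × 10^5 cells/mL with conjugate added at seeding, in medium containing 2 mM aminoguanidine, and cultured 24 h. Washed cells were extracted in 0.2 N HClO4/2 M NaCl for 16 h at 4 °C. Intracellular conjugate was quantified by fluorimetry and expressed as nmol/mg protein. Mean of three determinations (±15%).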

L1210 [18] = assay: Cellular uptake of conjugates in L1210 cells (control) at a concentration of 10 uM (+/-15% SEM); type: functional, cell-based; details: Mus musculus; procedure, shortened: as §6
L1210 [19] = assay: Cellular uptake of conjugates in L1210 cells (control) at a concentration of 2 uM (+/-15% SEM); type: functional, cell-based; details: Mus musculus; procedure, shortened: as §6
L1210 [20] = assay: Cellular uptake of conjugates in L1210 cells in presence of 500 uM SPD at a concentration of 0.5 uM (+/-15% SEM); type: functional, cell-based; details: Mus musculus
Procedure, shortened: (§7)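 Same as the L1210 uptake assay: seeded at 2 × 10^5 cells/mL, conjugate plus 500 μM spermidine added together at seeding, 24 h exposure. Extraction in HClO4/NaCl, fluorimetric quantitation, normalized to protein. Mean of three determinations (±15%).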

L1210 [21] = assay: Cellular uptake of conjugates in L1210 cells in presence of 500 uM SPD at a concentration of 10 uM (+/-15% SEM); type: functional, cell-based; details: Mus musculus; procedure, shortened: as §7
L1210 [22] = assay: Cellular uptake of conjugates in L1210 cells in presence of 500 uM SPD at a concentration of 2 uM (+/-15% SEM); type: functional, cell-based; details: Mus musculus; procedure, shortened: as §7
L1210 [23] = assay: Cellular uptake of conjugates in L1210 cells pretreated with 5 mM DFMO at a concentration of 0.5 uM (+/-15% SEM); type: functional, cell-based; details: Mus musculus
Procedure, shortened: (§8)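 L1210 cells were seeded at 10^5 cells/mL in medium with 5 mM DFMO, and conjugates were added 24 h later. Cells were harvested after a further 24 h, extracted in 0.2 N HClO4/2 M NaCl and assayed by fluorimetry, expressed per mg protein. Mean of three determinations (±15%).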

L1210 [24] = assay: Cellular uptake of conjugates in L1210 cells pretreated with 5 mM DFMO at a concentration of 10 uM (+/-15% SEM); type: functional, cell-based; details: Mus musculus; procedure, shortened: as §8
L1210 [25] = assay: Cellular uptake of conjugates in L1210 cells pretreated with 5 mM DFMO at a concentration of 2 uM (+/-15% SEM); type: functional, cell-based; details: Mus musculus; procedure, shortened: as §8
[26] = Ratio of cellular uptake in CHO cells to that of CHO-MG cells 2 uM; type: functional
[27] = Ratio of cellular uptake in CHO cells to that of CHO-MG cells at 10 uM; type: functional
CHO [28] = assay: In vitro 50% cell growth inhibition by the compound in CHO cells; type: functional, cell-based; details: Cricetulus griseus; procedure, shortened: as §2
CHO [29] = assay: Cellular uptake of conjugates in CHO cells at a concentration of 0.5 uM (+/-15% SEM); type: functional, cell-based; details: Cricetulus griseus; procedure, shortened: as §1
CHO-MG [30] = assay: Cellular uptake of conjugates in CHO-MG cells at a concentration of 0.5 uM (+/-15% SEM); type: functional, cell-based; details: Cricetulus griseus; procedure, shortened: as §1
L1210 [31] = assay: Cellular uptake of conjugates in L1210 cells (control) at a concentration of 1 uM (+/-15% SEM); type: functional, cell-based; details: Mus musculus; procedure, shortened: as §6
L1210 [32] = assay: Cellular uptake of conjugates in L1210 cells in presence of 500 uM SPD at a concentration of 1 uM (+/-15% SEM); type: functional, cell-based; details: Mus musculus; procedure, shortened: as §7
L1210 [33] = assay: Cellular uptake of conjugates in L1210 cells pretreated with 5 mM DFMO at a concentration of 1 uM (+/-15% SEM); type: functional, cell-based; details: Mus musculus; procedure, shortened: as §8
[34] = Ratio of cellular uptake in CHO cells to that of CHO-MG cells.; type: functional

SMILES: c1ccc2nc3ccccc3cc2c1
- Concentration for 50% ethidium displacement from DNA (C50) (Nucleic Acid): 142000 nM

- IC50 (L1210 [12]): 41000 nM
- IC50 (L1210 [13]): 6600 nM
SMILES: Cl.NCCCNCCCCNCCCNCCCCCNC(=O)c1c2ccccc2nc2ccccc12
- Uptake (nM (mg of protein)-1) (CHO [1]): 0.125
- Uptake (nM (mg of protein)-1) (CHO [2]): 0.034
- IC25 (CHO-MG [3]): 10500 nM
- IC25 (CHO-MG [4]): 6000 nM
- IC50 (CHO-MG [5]): 31000 nM
- IC50 (CHO-MG [6]): 23000 nM
- Uptake (nM (mg of protein)-1) (CHO-MG [7]): 0.112
- Uptake (nM (mg of protein)-1) (CHO-MG [8]): 0.032
- IC50 (CHO [9]): 2000 nM
- IC25 (CHO [10]): 10800 nM
- IC25 (CHO [11]): 25 nM
- IC25 (L1210 [14]): 22000 nM
- IC25 (L1210 [15]): 100 nM
- Ki (L1210 [16]): 97 nM
- Uptake (nM (mg of protein)-1) (L1210 [17]): 0.033
- Uptake (nM (mg of protein)-1) (L1210 [18]): 0.279
- Uptake (nM (mg of protein)-1) (L1210 [19]): 0.064
- Uptake (nM (mg of protein)-1) (L1210 [20]): 0.016
- Uptake (nM (mg of protein)-1) (L1210 [21]): 0.262
- Uptake (nM (mg of protein)-1) (L1210 [22]): 0.049
- Uptake (nM (mg of protein)-1) (L1210 [23]): 0.113
- Uptake (nM (mg of protein)-1) (L1210 [24]): 0.631
- Uptake (nM (mg of protein)-1) (L1210 [25]): 0.217
- Concentration for 50% ethidium displacement from DNA (C50) (Nucleic Acid): 120 nM
- Ratio [26]: 1.1
- Ratio [27]: 1.1
- IC50 (CHO [28]): 25000 nM

- IC50 (L1210 [12]): 2800 nM
- IC50 (L1210 [13]): 900 nM
SMILES: Cl.NCCCNCCCCNCCCNCCCNc1c2ccccc2nc2ccccc12
- Uptake (nM (mg of protein)-1) (CHO [29]): 0.167
- IC25 (CHO-MG [3]; Cricetulus griseus, CHO-MG, read-out: IC25): 1800 nM
- IC25 (CHO-MG [4]): 2500 nM
- IC50 (CHO-MG [5]): 6100 nM
- IC50 (CHO-MG [6]): 7300 nM
- Uptake (nM (mg of protein)-1) (CHO-MG [30]): 0.054
- IC50 (CHO [9]): 1300 nM
- IC25 (CHO [10]): 900 nM
- IC25 (CHO [11]): 320 nM
- IC25 (L1210 [14]): 1400 nM
- IC25 (L1210 [15]): 140 nM
- Ki (L1210 [16]): 129 nM
- Uptake (nM (mg of protein)-1) (L1210 [17]): 0.186
- Uptake (nM (mg of protein)-1) (L1210 [31]): 0.307
- Uptake (nM (mg of protein)-1) (L1210 [19]): 0.717
- Uptake (nM (mg of protein)-1) (L1210 [20]): 0.053
- Uptake (nM (mg of protein)-1) (L1210 [32]): 0.188
- Uptake (nM (mg of protein)-1) (L1210 [22]): 0.553
- Uptake (nM (mg of protein)-1) (L1210 [23]): 0.496
- Uptake (nM (mg of protein)-1) (L1210 [33]): 0.728
- Uptake (nM (mg of protein)-1) (L1210 [25]): 1.58
- Concentration for 50% ethidium displacement from DNA (C50) (Nucleic Acid): 110 nM
- Ratio [34]: 3.1
- IC50 (CHO [28]): 2300 nM

SMILES: NCCCNCCCCNCCCN
- CC50 (Nucleic Acid): 6800 nM
